Results: ChEMBL document CHEMBL4414558, “Dehydroabietylamine Ureas and Thioureas as Tyrosyl-DNA Phosphodiesterase 1 Inhibitors That Enhance the Antitumor Effect of Temozolomide on Glioblastoma Cells” (J Nat Prod, 2019)

Key:
[1] = target: Tyrosyl-DNA phosphodiesterase 1 (Homo sapiens, UniProt Q9NUW8); assay: Inhibition of recombinant TDP1 (unknown origin) using 5'-(5,6 FAM-aac gtc agg gtc ttc c-BHQ1)-3' as substrate measured every 55 secs for 8 mins by fluorescence based assay
Procedure, shortened: (§1)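 Purified TDP1, either wild-type or the H493R mutant, tested against the fluorogenic substrate. The IC50 is the compound concentration that cuts enzyme activity by 50%.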

[2] = target: Poly [ADP-ribose] polymerase 1 (Homo sapiens) (UniProt P09874); assay: Inhibition of PARP1 (unknown origin) assessed as residual activity at 100 uM relative to control
Poly [ADP-ribose] polymerase 1 (Homo sapiens), sequence (P09874 whole entry): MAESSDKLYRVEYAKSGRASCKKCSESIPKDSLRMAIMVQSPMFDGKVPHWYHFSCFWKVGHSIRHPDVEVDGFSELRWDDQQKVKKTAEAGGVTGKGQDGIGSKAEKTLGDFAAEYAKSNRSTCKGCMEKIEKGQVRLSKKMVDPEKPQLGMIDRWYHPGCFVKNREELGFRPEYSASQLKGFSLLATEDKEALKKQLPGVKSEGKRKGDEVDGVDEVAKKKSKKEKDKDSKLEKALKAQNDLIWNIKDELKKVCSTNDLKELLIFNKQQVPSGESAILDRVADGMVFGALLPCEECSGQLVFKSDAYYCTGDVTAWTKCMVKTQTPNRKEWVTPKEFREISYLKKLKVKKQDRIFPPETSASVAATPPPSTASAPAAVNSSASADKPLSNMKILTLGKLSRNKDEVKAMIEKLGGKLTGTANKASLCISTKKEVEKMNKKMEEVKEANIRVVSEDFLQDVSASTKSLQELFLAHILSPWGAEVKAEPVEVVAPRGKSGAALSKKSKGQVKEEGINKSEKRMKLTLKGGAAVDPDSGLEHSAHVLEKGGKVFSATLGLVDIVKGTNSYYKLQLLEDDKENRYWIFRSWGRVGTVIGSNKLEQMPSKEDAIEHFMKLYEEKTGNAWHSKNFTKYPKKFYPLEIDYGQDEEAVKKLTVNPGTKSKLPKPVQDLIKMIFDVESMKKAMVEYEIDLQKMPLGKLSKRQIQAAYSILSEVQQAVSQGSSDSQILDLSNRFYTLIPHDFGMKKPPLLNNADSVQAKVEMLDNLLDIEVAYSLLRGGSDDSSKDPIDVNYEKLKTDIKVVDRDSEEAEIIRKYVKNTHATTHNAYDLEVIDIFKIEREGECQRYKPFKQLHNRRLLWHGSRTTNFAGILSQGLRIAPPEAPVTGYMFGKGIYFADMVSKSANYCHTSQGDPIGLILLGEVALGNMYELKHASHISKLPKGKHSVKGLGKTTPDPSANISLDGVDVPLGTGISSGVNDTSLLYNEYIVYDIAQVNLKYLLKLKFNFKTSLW

[3] = target: Poly [ADP-ribose] polymerase 2 (Homo sapiens) (UniProt Q9UGN5); assay: Inhibition of PARP2 (unknown origin) assessed as residual activity at 100 uM relative to control
Poly [ADP-ribose] polymerase 2 (Homo sapiens), sequence (Q9UGN5 whole entry): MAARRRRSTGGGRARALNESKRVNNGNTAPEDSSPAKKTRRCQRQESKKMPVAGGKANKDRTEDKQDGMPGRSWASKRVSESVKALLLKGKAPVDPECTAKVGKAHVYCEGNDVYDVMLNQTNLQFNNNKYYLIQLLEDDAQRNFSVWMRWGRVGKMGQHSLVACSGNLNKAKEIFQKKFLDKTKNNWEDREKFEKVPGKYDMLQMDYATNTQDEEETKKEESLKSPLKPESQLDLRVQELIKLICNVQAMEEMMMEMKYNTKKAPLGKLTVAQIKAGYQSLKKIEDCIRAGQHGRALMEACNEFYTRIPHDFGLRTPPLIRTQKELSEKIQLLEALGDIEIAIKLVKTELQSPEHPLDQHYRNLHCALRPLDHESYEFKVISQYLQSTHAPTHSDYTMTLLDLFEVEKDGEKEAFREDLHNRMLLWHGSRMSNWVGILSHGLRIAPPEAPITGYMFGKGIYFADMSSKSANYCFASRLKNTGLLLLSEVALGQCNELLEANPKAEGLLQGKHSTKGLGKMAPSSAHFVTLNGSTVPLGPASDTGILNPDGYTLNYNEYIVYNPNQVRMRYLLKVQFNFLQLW

[4] = target: Tyrosyl-DNA phosphodiesterase 1 (Homo sapiens, UniProt Q9NUW8, H493R); assay: Inhibition of recombinant TDP1 H493R mutant (unknown origin) using 5'-(5,6 FAM-aac gtc agg gtc ttc c-BHQ1)-3' as substrate measured every 55 secs for 8 mins by fluorescence based assay; procedure, shortened: as §1
Tyrosyl-DNA phosphodiesterase 1 (Homo sapiens, UniProt Q9NUW8, H493R), sequence (Q9NUW8 whole entry H493R): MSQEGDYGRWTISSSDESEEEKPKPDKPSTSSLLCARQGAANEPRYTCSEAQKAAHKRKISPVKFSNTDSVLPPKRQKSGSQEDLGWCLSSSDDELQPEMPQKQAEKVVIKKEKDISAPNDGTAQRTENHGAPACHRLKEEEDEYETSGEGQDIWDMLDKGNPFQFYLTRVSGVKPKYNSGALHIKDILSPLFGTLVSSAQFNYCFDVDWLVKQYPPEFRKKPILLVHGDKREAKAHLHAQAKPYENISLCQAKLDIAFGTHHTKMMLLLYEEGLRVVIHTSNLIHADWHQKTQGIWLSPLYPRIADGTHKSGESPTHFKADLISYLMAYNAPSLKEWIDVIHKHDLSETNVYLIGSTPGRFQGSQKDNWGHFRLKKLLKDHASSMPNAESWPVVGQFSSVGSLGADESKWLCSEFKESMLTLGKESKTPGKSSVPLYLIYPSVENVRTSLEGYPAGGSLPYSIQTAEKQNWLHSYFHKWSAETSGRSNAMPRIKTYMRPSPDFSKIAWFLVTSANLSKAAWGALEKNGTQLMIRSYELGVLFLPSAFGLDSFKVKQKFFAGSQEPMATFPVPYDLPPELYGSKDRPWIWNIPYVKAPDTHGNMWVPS

U-937 = assay: Cytotoxicity activity against human U937 cells assessed as reduction in cell viability incubated for 72 hrs by MTT assay; type: cell-based; settings: U-937, 72 h
U-87 MG [5] = assay: Cytotoxicity activity against human U87MG cells assessed as reduction in cell viability incubated for 72 hrs by MTT assay; type: cell-based, U-87MG ATCC
[6] = Cytotoxicity activity against human MDA-MB cells assessed as reduction in cell viability incubated for 72 hrs by MTT assay; type: cell-based
[7] = Cytotoxicity activity against human SK-MEL-8 cells assessed as reduction in cell viability incubated for 72 hrs by MTT assay; type: cell-based
A549 = assay: Cytotoxicity activity against human A549 cells assessed as reduction in cell viability incubated for 72 hrs by MTT assay; type: cell-based; settings: A549, 72 h
WI-38 = assay: Cytotoxicity activity against human WI38 cells assessed as reduction in cell viability incubated for 72 hrs by MTT assay; type: cell-based; settings: WI-38, 72 h
MCF7 = assay: Cytotoxicity activity against human MCF7 cells assessed as reduction in cell viability incubated for 72 hrs by MTT assay; type: cell-based; settings: MCF7, 72 h
T98G = assay: Cytotoxicity activity against human T98G cells assessed as reduction in cell viability incubated for 72 hrs by MTT assay; type: cell-based
SNB-19 [8] = assay: Cytotoxicity activity against human SNB19 cells assessed as reduction in cell viability incubated for 72 hrs by MTT assay; type: cell-based; settings: SNB-19, 72 h
U-87 MG [9] = assay: Potentiation of TMZ-induced cytotoxicity against human U87MG cells assessed as cell viability at 100 uM incubated for 72 hrs in presence of 2000 uM TMZ by MTT assay (reference value: 100%); type: functional, U-87MG ATCC
U-87 MG [10] = assay: Potentiation of TMZ-induced cytotoxicity against human U87MG cells assessed as cell viability at 100 uM incubated for 72 hrs in presence of 2500 uM TMZ by MTT assay (reference value: 100%); type: functional, U-87MG ATCC
SNB-19 [11] = assay: Potentiation of TMZ-induced cytotoxicity against human SNB19 cells assessed as cell viability at 100 uM incubated for 72 hrs in presence of 1250 uM TMZ by MTT assay (Rvb =100%); type: functional
SNB-19 [12] = assay: Potentiation of TMZ-induced cytotoxicity against human SNB19 cells assessed as cell viability at 75 uM incubated for 72 hrs in presence of 2000 uM TMZ by MTT assay (Rvb =100%); type: functional
U-87 MG [13] = assay: Potentiation of TMZ-induced cytotoxicity against human U87MG cells assessed as reduction in cell viability at 100 uM incubated for 72 hrs in presence of 2000 uM TMZ by MTT assay relative to TMZ alone; type: functional, U-87MG ATCC
U-87 MG [14] = assay: Potentiation of TMZ-induced cytotoxicity against human U87MG cells assessed as reduction in cell viability at 100 uM incubated for 72 hrs in presence of 2500 uM TMZ by MTT assay relative to TMZ alone; type: functional, U-87MG ATCC
SNB-19 [15] = assay: Potentiation of TMZ-induced cytotoxicity against human SNB19 cells assessed as reduction in cell viability at 100 uM incubated for 72 hrs in presence of 1250 uM TMZ by MTT assay relative to TMZ alone; type: functional
SNB-19 [16] = assay: Potentiation of TMZ-induced cytotoxicity against human SNB19 cells assessed as reduction in cell viability at 75 uM incubated for 72 hrs in presence of 2000 uM TMZ by MTT assay relative to TMZ alone; type: functional
U-87 MG [17] = assay: Potentiation of TMZ-induced cytotoxicity against human U87MG cells assessed as combination index at 100 uM incubated for 72 hrs in presence of 2000 uM TMZ by MTT assay; type: functional, U-87MG ATCC
U-87 MG [18] = assay: Potentiation of TMZ-induced cytotoxicity against human U87MG cells assessed as combination index at 100 uM incubated for 72 hrs in presence of 2500 uM TMZ by MTT assay; type: functional, U-87MG ATCC
SNB-19 [19] = assay: Potentiation of TMZ-induced cytotoxicity against human SNB19 cells assessed as combination index at 100 uM incubated for 72 hrs in presence of 1250 uM TMZ by MTT assay; type: functional
SNB-19 [20] = assay: Potentiation of TMZ-induced cytotoxicity against human SNB19 cells assessed as combination index at 75 uM incubated for 72 hrs in presence of 2000 uM TMZ by MTT assay; type: functional

Tyrosyl-DNA phosphodiesterase 1 (Homo sapiens, UniProt Q9NUW8), sequence (Q9NUW8 whole entry): as the sequence (Q9NUW8 whole entry H493R) above, with R493H counted along it

SMILES | IC50 [1] | Activity [2] | Activity [3] | IC50 [4] | IC50 (U-937) | IC50 (U-87 MG [5]) | IC50 [6] | IC50 [7] | IC50 (A549) | IC50 (WI-38) | IC50 (MCF7) | IC50 (T98G) | IC50 (SNB-19 [8]) | Activity (U-87 MG [9]) | Activity (U-87 MG [10]) | Activity (SNB-19 [11]) | Activity (SNB-19 [12]) | fold change (FC) (U-87 MG [14]) | fold change (FC) (SNB-19 [16]) | CI (U-87 MG [17]) | other results
CC(C)c1ccc2c(c1)CC[C@H]1[C@](C)(CNC(=S)Nc3ccccc3)CCC[C@]21C | 710 nM | 98% | 116% | 19.9 µM | > 100 µM | > 100 µM | > 100 µM | > 100 µM | > 100 µM | 70 µM | 26 µM | – | – | – | – | – | – | – | – | – | –
CNC(=S)NC[C@]1(C)CCC[C@]2(C)c3ccc(C(C)C)cc3CC[C@@H]12 | 1490 nM | 110% | 114% | > 50 µM | 16.8 µM | > 100 µM | > 100 µM | > 100 µM | 19.7 µM | – | – | 73.3 µM | < 10 µM | – | – | – | – | – | – | – | –
CC(C)c1ccc2c(c1)CC[C@H]1[C@](C)(CNC(=O)Nc3ccccc3)CCC[C@]21C | 950 nM | 106% | 129% | 24.1 µM | > 100 µM | > 100 µM | > 100 µM | > 100 µM | > 100 µM | > 100 µM | > 100 µM | > 100 µM | 17 µM | – | – | – | – | – | – | – | –
CCNC(=S)NC[C@]1(C)CCC[C@]2(C)c3ccc(C(C)C)cc3CC[C@@H]12 | 2300 nM | 100% | 116% | > 50 µM | 18.7 µM | > 100 µM | > 100 µM | > 100 µM | > 100 µM | – | – | > 100 µM | < 10 µM | – | – | – | – | – | – | – | –
CC(C)c1ccc2c(c1)CC[C@H]1[C@](C)(CNC(=O)NC3CCCCC3)CCC[C@]21C | 500 nM | 96% | 99% | 39.2 µM | > 100 µM | > 100 µM | > 100 µM | > 100 µM | > 100 µM | 52 µM | > 100 µM | > 100 µM | < 10 µM | – | – | – | – | – | – | – | –
CCNC(=O)NC[C@]1(C)CCC[C@]2(C)c3ccc(C(C)C)cc3CC[C@@H]12 | 3700 nM | 100% | 116% | > 50 µM | 34.8 µM | > 100 µM | > 100 µM | > 100 µM | > 100 µM | – | – | > 100 µM | < 10 µM | – | – | – | – | – | – | – | –
C=CCNC(=S)NC[C@]1(C)CCC[C@]2(C)c3ccc(C(C)C)cc3CC[C@@H]12 | 570 nM | 104% | 98% | > 50 µM | 22.2 µM | > 100 µM | > 100 µM | > 100 µM | 100 µM | 50 µM | 10 µM | > 100 µM | < 10 µM | – | – | – | – | – | – | – | –

Now those with a lower IC50 [1], led by results:

IC50 [1] | Activity [2] | Activity [3] | IC50 [4] | SMILES | IC50 (U-937) | IC50 (U-87 MG [5]) | IC50 [6] | IC50 [7] | IC50 (A549) | IC50 (WI-38) | IC50 (MCF7) | IC50 (T98G) | IC50 (SNB-19 [8]) | Activity (U-87 MG [9]) | Activity (U-87 MG [10]) | Activity (SNB-19 [11]) | Activity (SNB-19 [12]) | fold change (FC) (U-87 MG [14]) | fold change (FC) (SNB-19 [16]) | CI (U-87 MG [17]) | other results
280 nM | 93% | 93% | 34.1 µM | CC(C)c1ccc2c(c1)CC[C@H]1[C@](C)(CNC(=O)Nc3ccc(Cl)cc3)CCC[C@]21C | 15 µM | > 100 µM | > 100 µM | > 100 µM | > 100 µM | > 100 µM | 52 µM | 21.2 µM | < 10 µM | – | – | – | – | – | – | – | –
100 nM | 79% | 107% | 19.3 µM | CC(C)c1ccc2c(c1)CC[C@H]1[C@](C)(CNC(=O)NC34CC5CC(CC(C5)C3)C4)CCC[C@]21C | – | > 100 µM | > 100 µM | > 100 µM | > 100 µM | – | – | > 100 µM | > 100 µM | 72% | 58.2% | 61.3% | 63.7% | 1.7 | 1.6 | 0.44 | fold change (FC) (U-87 MG [13]): 1.4; fold change (FC) (SNB-19 [15]): 1.6; CI (U-87 MG [18]): 0.43; CI (SNB-19 [19]): 0.25; CI (SNB-19 [20]): 0.13
110 nM | 83% | 135% | 5.4 µM | Cc1ccc(NC(=O)NC[C@]2(C)CCC[C@]3(C)c4ccc(C(C)C)cc4CC[C@@H]23)cc1NC(=O)NC[C@]1(C)CCC[C@]2(C)c3ccc(C(C)C)cc3CC[C@@H]12 | > 100 µM | > 100 µM | > 100 µM | > 100 µM | > 100 µM | > 100 µM | > 100 µM | > 100 µM | > 100 µM | 100.7% | 82.1% | 99.5% | 84.4% | 1.2 | 1.2 | 1.03 | CI (U-87 MG [18]): 0.63; CI (SNB-19 [19]): 0.99; CI (SNB-19 [20]): 0.27
90 nM | 92% | 94% | 5.4 µM | CC(C)c1ccc2c(c1)CC[C@H]1[C@](C)(CNC(=O)NCC3(C)CC(NC(=O)NC[C@]4(C)CCC[C@]5(C)c6ccc(C(C)C)cc6CC[C@@H]45)CC(C)(C)C3)CCC[C@]21C (some centres not stated) | > 100 µM | > 100 µM | > 100 µM | > 100 µM | > 100 µM | > 100 µM | > 100 µM | > 100 µM | > 100 µM | 109.2% | 90.9% | 97.3% | 89% | 1.1 | 1.1 | 1.7 | CI (U-87 MG [18]): 0.77; CI (SNB-19 [19]): 0.97; CI (SNB-19 [20]): 0.34
190 nM | 99% | 142% | 9.3 µM | CC(C)c1ccc2c(c1)CC[C@H]1[C@](C)(CNC(=O)NCCCCCCNC(=O)NC[C@]3(C)CCC[C@]4(C)c5ccc(C(C)C)cc5CC[C@@H]34)CCC[C@]21C | > 100 µM | > 100 µM | > 100 µM | > 100 µM | > 100 µM | > 100 µM | > 100 µM | > 100 µM | > 100 µM | 109.8% | 59.3% | 88.9% | 70.3% | 1.7 | 1.4 | 1.79 | CI (U-87 MG [18]): 0.43; CI (SNB-19 [19]): 0.92; CI (SNB-19 [20]): 0.15
